Source: ChEMBL document CHEMBL4842319, “Synthesis of alkynylated 1,2,4-oxadiazole/1,2,3-1H-triazole glycoconjugates: Discovering new compounds for use in chemotherapy against lung carcinoma and Mycobacterium tuberculosis” (Eur J Med Chem, 2021)
In brackets after ≈: the same amount, converted by molar mass.

Experiments:
[1] = Cytotoxicity against human AGP01 cells assessed as inhibition of cell proliferation at 25 uM incubated for 72 hrs by MTT assay relative to control; assay type: functional; design: scale not given: the % may be the effect or the level left
Procedure, shortened: (§1)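 Tumor lines from NCI. PC-3, HCT-116 and NCIH-460 were grown in RPMI 1640; SKMEL-103 and AGP-01 in DMEM; all with 10% FBS at 37 °C, 5% CO2. Seeding was 0.3×10⁶ cells/mL for SKMEL-103 and AGP-01, 0.1×10⁶ for PC-3 and NCIH-460, and 0.7×10⁵ for HCT-116. Cells were exposed to compound at 25 µM for 72 h. Cells were centrifuged, 1% MTT added for 3 h, formazan dissolved in DMSO and read at 570 nm.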

NCI-H460 = experiment: Cytotoxicity against human NCI-H460 cells assessed as inhibition of cell proliferation at 25 uM incubated for 72 hrs by MTT assay relative to control; assay type: functional; design: scale not given: the % may be the effect or the level left; procedure, shortened: as §1
PC-3 = experiment: Cytotoxicity against human PC-3 cells assessed as inhibition of cell proliferation at 25 uM incubated for 72 hrs by MTT assay relative to control; assay type: functional; design: scale not given: the % may be the effect or the level left; procedure, shortened: as §1
SK-MEL-103 = experiment: Cytotoxicity against human SK-MEL-103 cells assessed as inhibition of cell proliferation at 25 uM incubated for 72 hrs by MTT assay relative to control; assay type: functional; design: scale not given: the % may be the effect or the level left; procedure, shortened: as §1
HCT-116 = experiment: Cytotoxicity against human HCT-116 cells assessed as inhibition of cell proliferation at 25 uM incubated for 72 hrs by MTT assay relative to control; assay type: functional; design: scale not given: the % may be the effect or the level left; procedure, shortened: as §1
[2] = tested on: Mycobacterium tuberculosis; experiment: Antimycobacterial activity against Mycobacterium tuberculosis H37Rv ATCC 27294 assessed as inhibition of bacterial growth incubated for 9 days by resazurin microtiter assay; assay type: functional; settings: H37Rv ATCC 27294, 216 h, time 9 day
Procedure, shortened: (§2)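 REMA broth microdilution in 7H9-S medium, run in duplicate. Test compounds were serially two-fold diluted on the plate from 64 to 0.5 µg/mL. Inoculum taken from fresh Löwenstein-Jensen culture, adjusted to McFarland no. 1 and diluted 1:20. Plates were sealed and incubated at 37 °C in normal atmosphere for 9 days, then resazurin was added. Rifampicin and ethambutol served as standards. MIC reported in µg/mL.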

[3] = Selectivity index, ratio of CC50 for mouse RAW264.7 cells to MIC for antimycobacterial activity against Mycobacterium tuberculosis H37Rv ATCC 27294; assay type: toxicity; settings: read-out: Selectivity Index
[4] = Cytotoxicity against mouse RAW264.7 cells assessed as reduction in cell viability incubated for 48 hrs by MTT assay; assay type: cell-based
Procedure, shortened: (§3)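 RAW 264.7 macrophages and HepG2 cells were cultured in DMEM at 37 °C, 5% CO2. For the assay, 10⁵ cells/well were preincubated for 24 h, then exposed to compounds at […] for 48 h, in duplicate. MTT (5 mg/mL in PBS) was added for 2 h and absorbance read at 570 nm. Untreated wells served as the negative control. CC50 obtained by regression analysis.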

[5] = Cytotoxicity against human HepG2 cells assessed as reduction in cell viability incubated for 48 hrs by MTT assay; assay type: cell-based; procedure, shortened: as §3
[6] = tested on: Mycobacterium tuberculosis; experiment: Antimycobacterial activity against Mycobacterium tuberculosis H37Ra ATCC 25177 assessed as inhibition of bacterial growth incubated for 9 days by resazurin microtiter assay; assay type: functional; settings: H37Ra ATCC 25177, 216 h, time 9 day; procedure, shortened: as §2
[7] = Selectivity index, ratio of CC50 for human HepG2 cells to MIC for antimycobacterial activity against Mycobacterium tuberculosis H37Rv ATCC 27294; assay type: toxicity; settings: read-out: Selectivity Index

| SMILES | Activity [1] [%] | Activity (NCI-H460) [%] | Activity (PC-3) [%] | Activity (SK-MEL-103) [%] | Activity (HCT-116) [%] | MIC [2] [µg/mL] | selectivity ratio [3] | CC50 at 48 h [4] [µg/mL] | CC50 at 48 h [5] [µg/mL] | MIC [6] [µg/mL] | selectivity ratio [7] |
| --- | --- | --- | --- | --- | --- | --- | --- | --- | --- | --- | --- |
| O=[N+]([O-])c1ccc(-c2noc(NC3CCCCC3)n2)cc1 | 53.2 | 10.4 | 20.3 | 50.7 | – | – | – | – | – | – | – |
| O=[N+]([O-])c1cccc(-c2noc(NC3CCCCC3)n2)c1 | 11.6 | – | 9.9 | 32 | 14.1 | – | – | – | – | – | – |
| CC(=O)OC[C@H]1O[C@H](OC[C@@H](CN=[N+]=[N-])OC(C)=O)C=C[C@@H]1OC(C)=O | – | – | – | – | – | ≥ 64 | < 1.66 | 106 (≈ 286 µM) | > 200 | ≥ 64 | – |
| CC(=O)OC[C@H]1O[C@H](OC[C@H](Cn2cc(COc3ccc(-c4noc(C)n4)cc3)nn2)OC(C)=O)C=C[C@@H]1OC(C)=O | – | – | – | – | – | ≥ 64 | < 1.74 | 112 (≈ 191 µM) | 37.7 (≈ 64.3 µM) | ≥ 64 | < 0.58 |
| CC(=O)OC[C@H]1O[C@H](OC[C@@H](Cn2cc(CN(c3nc(-c4cccc([N+](=O)[O-])c4)no3)C3CCCCC3)nn2)OC(C)=O)C=C[C@@H]1OC(C)=O | 44.7 | – | 38.4 | 42.2 | 27.7 | ≥ 64 | < 1.56 | 100 (≈ 144 µM) | > 200 | ≥ 64 | – |
| C#CCN(c1nc(-c2ccc(Br)cc2)no1)C1CCCCC1 | – | – | – | – | – | 32 (≈ 88.8 µM) | 0.48 | 15.7 (≈ 43.5 µM) | 102 (≈ 283 µM) | 32 (≈ 88.8 µM) | 3.18 |
| CC(=O)OC[C@H]1O[C@H](OC[C@H](Cn2cc(-c3ccc(-c4noc(NC5CCCCC5)n4)cc3)nn2)OC(C)=O)C=C[C@@H]1OC(C)=O | – | – | – | – | – | ≥ 64 | < 0.25 | 16.3 (≈ 25.5 µM) | 79.8 (≈ 125 µM) | ≥ 64 | < 1.24 |
| CC(=O)OC[C@H]1O[C@H](OC[C@@H](Cn2cc(CN(c3nc(-c4ccc(Cl)cc4)no3)C3CCCCC3)nn2)OC(C)=O)C=C[C@@H]1OC(C)=O | – | – | – | – | – | 64 (≈ 93.1 µM) | 0.55 | 35.5 (≈ 51.7 µM) | 46.9 (≈ 68.3 µM) | 64 (≈ 93.1 µM) | 0.73 |
| CC(=O)OC[C@H]1O[C@H](OC[C@H](Cn2cc(COc3ccc(-c4noc(NC5CCCCC5)n4)cc3)nn2)OC(C)=O)C=C[C@@H]1OC(C)=O | – | – | – | – | – | 16 (≈ 23.9 µM) | 2.08 | 33.3 (≈ 49.8 µM) | 99.5 (≈ 149 µM) | 16 (≈ 23.9 µM) | 6.21 |
| C#CCOc1ccc(-c2noc(N(CC#C)C3CCCCC3)n2)cc1 | – | – | – | – | – | 64 (≈ 191 µM) | 1.57 | 101 (≈ 300 µM) | > 200 | ≥ 64 | > 3.12 |
| CCCCCCCCCCc1cn(C[C@@H](CO[C@@H]2C=C[C@H](OC(C)=O)[C@@H](COC(C)=O)O2)OC(C)=O)nn1 | – | – | – | – | – | 64 (≈ 119 µM) | 0.47 | 30.4 (≈ 56.5 µM) | 59 (≈ 110 µM) | 64 (≈ 119 µM) | 0.92 |
| C#CCN(c1nc(-c2ccc([N+](=O)[O-])cc2)no1)C1CCCCC1 | 52.5 | – | 53.7 | 18.5 | 37.2 | ≥ 64 | < 0.41 | 26.7 (≈ 81.9 µM) | 43.7 (≈ 134 µM) | ≥ 64 | < 0.68 |
| C#CCN(c1nc(-c2ccc(C#C)cc2)no1)C1CCCCC1 | – | – | – | – | – | ≥ 64 | < 0.2 | 13.1 (≈ 42.9 µM) | 27.9 (≈ 91.5 µM) | – | < 0.43 |
| CC(=O)OC[C@H]1O[C@H](OC[C@@H](Cn2cc(CN(c3nc(-c4ccc(-c5cn(C[C@H](CO[C@@H]6C=C[C@H](OC(C)=O)[C@@H](COC(C)=O)O6)OC(C)=O)nn5)cc4)no3)C3CCCCC3)nn2)OC(C)=O)C=C[C@@H]1OC(C)=O | – | – | – | – | – | ≥ 64 | < 1.82 | 117 (≈ 111 µM) | 11.8 (≈ 11.2 µM) | ≥ 64 | < 0.18 |
| C#CCN(c1nc(-c2ccc(C(F)(F)F)cc2)no1)C1CCCCC1 | – | – | – | – | – | 32 (≈ 91.6 µM) | 1.2 | 38.3 (≈ 110 µM) | 61.9 (≈ 177 µM) | 64 (≈ 183 µM) | 1.93 |
| CC(=O)OC[C@H]1O[C@H](OC[C@@H](Cn2cc(CN(c3nc(-c4ccc(Br)cc4)no3)C3CCCCC3)nn2)OC(C)=O)C=C[C@@H]1OC(C)=O | – | – | – | – | – | 8 (≈ 10.9 µM) | 4.89 | 39.1 (≈ 53.5 µM) | 47.6 (≈ 65.1 µM) | 4 (≈ 5.47 µM) | 5.95 |
| C#CCN(c1nc(-c2ccc(C)cc2)no1)C1CCCCC1 | – | – | – | – | – | ≥ 64 | < 0.27 | 17.6 (≈ 59.5 µM) | 91.9 (≈ 311 µM) | 64 (≈ 217 µM) | < 1.43 |
| C#CCN(c1nc(-c2ccc(Cl)cc2)no1)C1CCCCC1 | – | – | – | – | – | 16 (≈ 50.7 µM) | 0.95 | 15.1 (≈ 47.9 µM) | 41.3 (≈ 131 µM) | 32 (≈ 101 µM) | 2.58 |
| CC(=O)OC[C@H]1O[C@H](OC[C@@H](Cn2cc(COc3ccc(-c4noc(N(Cc5cn(C[C@H](CO[C@@H]6C=C[C@H](OC(C)=O)[C@@H](COC(C)=O)O6)OC(C)=O)nn5)C5CCCCC5)n4)cc3)nn2)OC(C)=O)C=C[C@@H]1OC(C)=O | – | – | – | – | – | ≥ 64 | – | > 200 | 47 (≈ 43.6 µM) | ≥ 64 | < 0.73 |
| CC(=O)OC[C@H]1O[C@H](OC[C@@H](Cn2cc(CN(c3nc(-c4cccc(Br)c4)no3)C3CCCCC3)nn2)OC(C)=O)C=C[C@@H]1OC(C)=O | 59.9 | 27.1 | 45.5 | 52.3 | – | – | – | – | – | – | – |
| CC[C@@H](CO)NCCN[C@@H](CC)CO [ETHAMBUTOL] | – | – | – | – | – | 1 (≈ 4.89 µM) | – | ≥ 400 | > 400 | 1 (≈ 4.89 µM) | – |
| CO[C@H]1/C=C/O[C@@]2(C)Oc3c(C)c(O)c4c(O)c(c(/C=N/N5CCN(C)CC5)c(O)c4c3C2=O)NC(=O)/C(C)=C\C=C\[C@H](C)[C@H](O)[C@@H](C)[C@@H](O)[C@@H](C)[C@H](OC(C)=O)[C@@H]1C [RIFAMPIN] | – | – | – | – | – | 0.125 (≈ 0.152 µM) | 643 | 80.4 (≈ 97.7 µM) | 176 (≈ 214 µM) | 0.062 (≈ 0.0753 µM) | 1410 |
